In paper PMC12278818 (RSC Advances, 2025):

Assays:
[1] = test system: Mycobacterium tuberculosis H37Rv; assay: Microplate alamar blue assay; type: cell-based; conditions: MABA, 7 days, unit as printed mg mL^−1
A549 cell line = assay: MTT-based cytotoxicity on lung cancer cell line; set-up: species or system human
Summary of the method: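 A549 lung cancer cells were exposed to test compounds for 24 h, with cisplatin as the reference. Viability was measured by MTT: viable cells reduce the dye to formazan crystals, which are dissolved in solvent and read at 570 nm. IC50 is the half-maximal inhibitory concentration.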

[2] = test system: mouse macrophage cell line (RAW 264.7); conditions: RAW 264.7, 48 h, MTT
InhA enzyme = InhA enzyme (Mycobacterium tuberculosis, UniProt P9WGR1); assay: InhA enzyme inhibition assay; type: biochemical, M. tuberculosis; conditions: for inhibition at 50 µM: read-out: % inhibition InhA at 50 μM of inhibitor
InhA enzyme, sequence (P9WGR1 whole entry, looked up): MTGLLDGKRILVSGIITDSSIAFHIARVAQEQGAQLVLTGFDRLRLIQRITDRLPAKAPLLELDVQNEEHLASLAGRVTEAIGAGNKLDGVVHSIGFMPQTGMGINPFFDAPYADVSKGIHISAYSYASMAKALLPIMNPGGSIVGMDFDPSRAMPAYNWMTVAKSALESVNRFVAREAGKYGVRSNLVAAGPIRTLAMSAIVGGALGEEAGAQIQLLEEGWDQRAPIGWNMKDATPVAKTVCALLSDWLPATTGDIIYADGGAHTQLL

Row | Molecule | % Toxicity at 25 μg mL^−1 [2] | inhibition at 50 µM (InhA enzyme) | IC50 (A549 cell line; Homo sapiens, A549) | further results
1 | 1-(4-(1H-Pyrrol-1-yl)phenyl)-6-(4-(dimethyl amino)phenyl)hexa-2,5-dien-1-one [Compound 3v] |  |  |  | MIC values [1]: 25 mg/mL
2 | 1-(4-(1H-Pyrrol-1-yl)phenyl)-6-phenylhexa-2,5-dien-1-one [Compound 3r] |  |  |  | MIC values [1]: >25 mg/mL
3 | 4-(4-(1H-Pyrrol-1-yl)phenyl)-6-(furan-3-yl)pyrimidin-2-amine [Compound 4b] |  |  |  | MIC values [1]: 25 mg/mL
4 | N.N.[Cl][Pt][Cl] [Cisplatin, reference compound] |  |  |  | IC50 (A549 cell line; A549, MTT): 9.9 µM
5 | CC(C)c1ccc(C=CC(=O)c2ccc(-n3cccc3)cc2)cc1 [Compound 3k, 1-(4-(1H-Pyrrol-1-yl)phenyl)-3-(4-isopropylphenyl)prop-2-en-1-one] | 30.1% | 36% |  | 
6 | O=C(C=Cc1cccs1)c1ccc(-n2cccc2)cc1 [Compound 3l, 1-(4-(1H-Pyrrol-1-yl)phenyl)-3-(thiophen-2-yl)prop-2-en-1-one] | 26.6% | 36% |  | 
7 | COc1ccc(-c2cc(-c3ccc(-n4cccc4)cc3)nc(N)n2)c(OC)c1 [Compound 4c, 4-(4-(1H-Pyrrol-1-yl)phenyl)-6-(2,4-dimethoxyphenyl)pyrimidin-2-amine] | 25.80% | 16% | 55.1 µM | 
8 | COc1ccc(-c2cc(-c3ccc(-n4cccc4)cc3)nc(N)n2)cc1 [Compound 4g, 4-(4-(1H-Pyrrol-1-yl)phenyl)-6-(4-methoxyphenyl)pyrimidin-2-amine] | 19.09% | 36% | 49.4 µM | 
9 | Nc1nc(-c2ccc(-n3cccc3)cc2)cc(-c2ccc(Cl)cc2Cl)n1 [Compound 4h, 4-(4-(1H-Pyrrol-1-yl)phenyl)-6-(2,4-dichlorophenyl)pyrimidin-2-amine] | 26.80% | < 5% | 105 µM | 
10 | CC(C)c1ccc(-c2cc(-c3ccc(-n4cccc4)cc3)nc(N)n2)cc1 [Compound 4k, 4-(4-(1H-Pyrrol-1-yl)phenyl)-6-(4-isopropylphenyl)pyrimidin-2-amine] | 28.90% | 10% | 123 µM | 
11 | COc1cccc(-c2cc(-c3ccc(-n4cccc4)cc3)nc(N)n2)c1O [Compound 4u, 2-(6-(4-(1H-Pyrrol-1-yl)phenyl)-2-aminopyrimidin-4-yl)-6-methoxyphenol] | 19.10% | < 5% |  | % inhibition InhA at 50 μM of inhibitor (InhA enzyme; 50 μM inhibitor): no inhibition
